IMP-1 inh – IMP-1 metallo-beta-lactamase inhibitors, primary screen, biochemical, epi-absorbance readout, Pseudomonas aeruginosa enzyme. metallo-beta-lactamase IMP-1 (Pseudomonas aeruginosa). purified IMP-1, nitrocefin hydrolysis, epi-absorbance fluorescence. inhibition, % at 5.6 µM. actives 0.45% (n = 290,000). AID 1556, 2009;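 active = inhibition above the mean plus 3 SD of all compounds in the same screening run, cut at about 4.5% in these data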;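 also: 0% = IMP-1 with DMSO and 100% = DMSO wells lacking enzyme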
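System: Purified IMP-1 | Read-out basis: Percent enzyme inhibition | Controls: IMP-1 with DMSO as 0%, enzyme-free DMSO as 100% | Replicates: One well per compound | Doses: 5.6 µM nominal single concentration | Detection: Epi-absorbance fluorescence, 480 nm excitation, 530 nm emission | Incubation: 25 °C, 15 min preincubation, 25 min reaction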
TRPML3 ag – human TRPML3 channel agonists, primary screen, cell-based, HEK293 TRPML3-YFP, Fluo-8 calcium fluorescence, 3 µM. Mucolipin-3 (Homo sapiens), Q8TDD5. 100% = the carbachol control signal. activation, % at 3 µM. actives 0.29% (n = 220,000);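 active = activation above its plate's cutoff, the mean activation of the plate's test wells plus 3 SD, cut at about 12% in these data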;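 also: 0% = DMSO only wells and 100% = carbachol wells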
Target sequence (Q8TDD5 whole entry, looked up): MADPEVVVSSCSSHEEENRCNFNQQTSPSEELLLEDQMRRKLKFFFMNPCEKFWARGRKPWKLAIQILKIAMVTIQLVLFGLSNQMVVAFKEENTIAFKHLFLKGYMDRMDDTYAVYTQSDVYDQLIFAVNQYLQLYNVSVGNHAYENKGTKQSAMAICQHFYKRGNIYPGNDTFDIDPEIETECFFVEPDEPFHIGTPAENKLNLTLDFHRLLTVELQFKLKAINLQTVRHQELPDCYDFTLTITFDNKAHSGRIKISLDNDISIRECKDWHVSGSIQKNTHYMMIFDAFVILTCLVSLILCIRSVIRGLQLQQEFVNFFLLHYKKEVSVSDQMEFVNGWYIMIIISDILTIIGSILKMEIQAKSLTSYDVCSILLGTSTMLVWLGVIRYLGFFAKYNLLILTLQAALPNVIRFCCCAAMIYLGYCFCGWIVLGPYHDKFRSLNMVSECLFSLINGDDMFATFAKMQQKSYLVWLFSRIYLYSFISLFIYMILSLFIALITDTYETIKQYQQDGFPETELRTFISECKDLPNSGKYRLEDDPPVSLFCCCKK
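Test system – HEK293 line with stable expression of human TRPML3-YFP channel · Control set – carbachol 87 µM final as high control (100%), DMSO as low control (0%) · Signal – Fluo-8 calcium dye fluorescence, ex 470-495, em 515-575 nm · Incubation – 1-h 37 °C dye load, 5-s basal, 120-s post-compound reads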
VIM-2 inhibitor – VIM-2 metallo-beta-lactamase inhibitors, primary screen, biochemical, epi-absorbance readout, Pseudomonas aeruginosa enzyme | purified VIM-2, nitrocefin hydrolysis, epi-absorbance fluorescence | AID 1527, 2009 | actives 0.89% (n = 290,000) | inhibition, % at 5.6 µM;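 active = inhibition above the mean of all tested compounds plus 3 SD, cutoff set per screening run, cut at about 7.5% in these data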;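 also: red hydrolysis product quenches plate fluorescence so inhibitors raise well fluorescence; 0% = enzyme with DMSO and 100% = DMSO without enzyme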
zfTRPN1 agonist – zebrafish TRPN1 channel agonists, primary screen, cell-based, HEK293, calcium fluorescence; HEK293 zebrafish TRPN1-YFP, Fluo-8 calcium fluorescence; 100% = response to 87 µM carbachol; actives 0.18% (n = 220,000); AID 1424, 2008; transient receptor potential cation channel N1 (TRPN1/NompC), Danio rerio; activation, % at 3 µM;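 active = activation above its plate's cutoff, the mean activation of test wells on that plate plus 3 SD, cut at about 19% in these data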;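 also: 0% = DMSO alone and 100% = 87 µM carbachol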
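Material: zebrafish TRPN1-YFP in HEK293 cells. Doses: one dose of 3 µM, 0.3% DMSO. Incubation: dye 1 h 37 °C plus 30 min RT. Measured by: intracellular calcium fluorescence with Fluo-8.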
CRFR2-BP ag – agonists of CRF-BP/CRF-R2 complex, primary screen, cell-based, HEK293, calcium dye fluorescence, uHTS | CRF-binding protein / CRF receptor 2 complex (human) | calcium dye fluorescence (FLIPR); percent of saturating CRF peptide response | activation, % at 13.2 µM | actives 0.46% (n = 350,000) | AID 588473, 2011;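 active = activation of at least 50%, plus an integration ratio under a set limit after plate pattern correction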;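 also: plate controls were neutral control wells without compound for no effect and CRF at EC100 for full effect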
CRFR2-BP antag – antagonists of CRF-BP/CRF-R2 complex, primary screen, cell-based, HEK293, calcium dye fluorescence, uHTS; CRF-induced calcium fluorescence; inhibition, % at 11.8 µM; actives 0.59% (n = 350,000);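 active = inhibition of the ligand-induced calcium signal above about 50% at the single tested concentration, limit read from the data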
* marks the source's active call; other numbers are inactive results; · = no result given. Compounds with a hit are over-represented: about 2.1% of the library has one in this group of screens.

SMILES	IMP-1 inh	TRPML3 ag	VIM-2 inhibitor	zfTRPN1 agonist	CRFR2-BP ag	CRFR2-BP antag
CN1CCC[C@@H]1CCNC(=O)c1cccc2c1C(=O)c1ccc(N3CCCC3)cc1S2(=O)=O	·	·	·	·	14	-8
CC(C)OC(=O)C(C(=O)C(F)(F)F)c1cc(NS(=O)(=O)c2ccc3ccccc3c2)c2ccccc2c1O (stereo not drawn)	9.1*	0	3	0	3	14
CC(=O)N(c1ccccc1)C1SC(=O)N(c2ccccc2)C1=O (stereo not drawn)	6.5*	1	3	1	0	1
COc1ccc(OC)c(N(C)S(=O)(=O)c2cc3c(cc2C)NC(=O)CO3)c1	0	·	-2	·	-5	13
COc1ccc(-c2nc3c(c(SCC(=O)N4CCOCC4)n2)Cc2c(CO)cnc(C)c2O3)cc1	6.3*	·	6	·	0	10
Cc1ccc(-n2c3nc(=O)[nH]c(=O)c-3cc3cc([N+](=O)[O-])ccc32)cc1C	-3	1	-2	1	58*	-73
O=C(COc1ccc(F)cc1)N(Cc1ccco1)C1CCS(=O)(=O)C1 (stereo not drawn)	-2	·	-1	·	0	-6
COc1cccc(-c2n[nH]c(=S)n2Cc2ccco2)c1	-5	0	9.1*	0	-1	-2
O=C1Cc2ccccc2Sc2ccc(O)cc21	-1	3	-3	-1	92*	-57
O=C1NC(=Nc2ccccc2Cl)S/C1=C\c1cc([N+](=O)[O-])ccc1O	-3	·	-3	·	61*	-44
Cc1cccc(/C=C2/S/C(=N/N=C3\CC4CCC3(C)C4(C)C)NC2=O)c1 (stereo not drawn)	-2	1	-3	1	3	50*
CCC1=Nc2ccccc2-c2nnc(SC)nc2O1	-2	0	10*	0	-3	-4
O=C(C1=COCCO1)N(Cc1nnc(-c2ccccc2Cl)o1)C1CC1	·	·	·	·	-2	9
O=C(CCCSc1nnc(-c2cccs2)n1CC1CCCO1)c1ccccc1 (stereo not drawn)	-8	1	9.7*	1	-1	18
CC(C)c1nc2sc3c(=O)[nH]cnc3c2c2c1CCC2	0	1	1	1	-1	-19
Cc1ccsc1C(=O)OC(C)C(=O)Nc1ccc(Cl)cn1 (stereo not drawn)	·	·	·	·	-2	-4
S=C(Nc1ccc2c(c1)OCCO2)Nc1ccc2c(c1)OCO2	-3	0	-4	2	0	21
COc1ccc(Cl)cc1-c1n[nH]c(=S)n1C	-2	0	-2	-1	1	19
COc1ccc(N2CCN(CCCNC(=O)C(=O)c3c(C)n(C)c4ccccc34)CC2)cc1	0	·	-2	·	-1	-4
COc1cccc(-c2nnn(CC(=O)N(C3CCCCC3)C3CCS(=O)(=O)C3)n2)c1 (stereo not drawn)	·	·	·	·	-2	-4
CC(C)(C)S(=O)(=O)/C(C#N)=N/Nc1ccc(Cl)cc1	-4	11	-1	21*	47	65*
COC(=O)c1ccc(NC(=O)C2CCN(C(=O)Nc3ccccc3)CC2)cc1	·	·	·	·	0	-8
CCCCn1c2c(c(=N)c3c1CCC3)CCC2	4.8*	1	-8	1	-2	-7
O=C(NN=Cc1cccc2ccccc12)C1CC1	·	·	·	·	-4	-6
COc1cc(-c2nnc(SCc3cc(=O)oc4cc(O)c(O)cc34)o2)cc(OC)c1OC	-7	1	2	0	-1	5
SMILES	IMP-1 inh	TRPML3 ag	VIM-2 inhibitor	zfTRPN1 agonist	CRFR2-BP ag	CRFR2-BP antag
CC1CCN(c2ccc3c(c2)S(=O)(=O)c2cccc(C(=O)NCc4cccc(F)c4)c2C3=O)CC1	·	·	·	·	92*	-29
CC1=NNC(=O)/C1=C\c1cn(-c2ccccc2)nc1-c1ccc(F)cc1	-5	2	-3	1	26	-45
COc1ccc(Cl)cc1-c1nc(SCC(=O)NC2CC2)n[nH]1	-3	1	-1	-1	0	10
CC1=NOC(=O)/C1=C\c1ccc(-c2cc(Cl)ccc2Cl)o1	-2	0	-2	1	116*	-79
CCN1/C(=C\c2ccc3cc(C)ccc3[n+]2CC)Sc2cc(C)c(C)cc21	-3	9	0	15	114*	-157
COC1CCCN(C(=O)c2ccc(OC3CCN(S(=O)(=O)N(C)C)CC3)cc2)C1 (stereo not drawn)	-2	·	1	·	-2	5
Cc1cccc(Nc2nc(C)nc3c2oc2ccccc23)c1	-1	·	5	·	-2	-7
Cc1nc(-c2ccccc2)sc1-c1n[nH]c(=S)n1C	-4	0	-2	0	-3	5
CCOC(=O)C1CCCN(C2=NC(=O)/C(=C/c3ccc(OC)cc3)S2)C1 (stereo not drawn)	-3	·	-4	·	-1	-1
CCOC(=O)N1CCN(C(=O)c2ccc3nc(SCc4ccc(F)cc4)n(C)c3c2)CC1	0	-2	0	-1	-5	51*
COc1ccc(-c2csc(NC3CCCCC3)n2)c(OC)c1	8.0*	·	-2	·	3	-2
O=C(Nc1cccc(S(=O)(=O)C(F)F)c1)c1ccc(S(=O)(=O)N2CCCCC2)cc1	-3	1	-2	4	7	-47
COc1cc(OC)cc(-c2n[nH]c(=S)n2-c2ccc3c(c2)OCO3)c1	0	-1	8.7*	-1	-1	18
Cc1nc(N2CCN(Cc3nc4ccccc4[nH]3)CC2)c2oc3ccccc3c2n1	-6	0	12*	0	-1	24
N#Cc1c(NC(=O)C(=O)NCCCN2CCOCC2)sc2c1CCCC2	-2	·	0	·	-1	4
C=CCC[C@@H](Cc1ccc(F)cc1)C(=O)OC[C@@H]1CCCN1C(=O)[C@@H](CC=C)CC(=O)N[C@@H](CO)Cc1ccccc1	·	·	·	·	0	0
O=C(COc1ccc([N+](=O)[O-])cc1)Nc1ccccc1N1CCCC1	-4	0	-2	-1	-2	5
O=C(Oc1ccccc1Cl)c1ccc2c(=O)n3c(nc2c1)CCC3	·	·	·	·	0	-9
O=C(c1ccc(C(F)(F)F)cc1)N1CCN(c2ccc(N3CCOCC3)nn2)CC1	·	·	·	·	-2	10

Compound activity: PubChem, several laboratories
